# Values joined by “and” are separate entries in the source; they are usually repeats but may differ in a detail not shown here. Equal values may be shown once.
# Key:
# [1] = (§1) Lethal dose was measured in mice after ip administration.; assay type: toxicity, organism-based; details: mouse, in vivo
# In short: (§2)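 Male Simonsen ICR-derived mice (16-24 g), groups of three, given compound ip in increasing doses within a behavioral screen. Deaths counted on day 5, and LD50 estimated from 5-day survival. Quantal data analysed by the Litchfield-Wilcoxon method.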
# Mus musculus [2] = assay: Dose causing a neurological deficit in 50% of mice after ip administration.; assay type: functional
# In short: (§3)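 Traction test in male Hilltop ICR-derived mice (19-30 g, groups of 8-10) just before electroshock, 15 min after ip or 30 min after oral dosing. Mice placed on a 16-gauge, 65-cm copper wire 40 cm above the table; deficit scored as failure to stay on for 10 s. ND50 with 95% limits by Litchfield-Wilcoxon.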
# Mus musculus [3] = assay: Anticonvulsant activity in mouse maximal electroshock assay following i.p. administration.; assay type: functional; details: ip
# In short: (§4)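 Male Hilltop ICR-derived mice (19-30 g), groups of 8-10, dosed ip with compound or aqueous vehicle. After 15 min pretreatment, a transcorneal 60-Hz, 50 mA shock was given for 0.2 s. Just before the shock, each mouse was tested on a horizontal wire (10 s). Quantal data were analysed by Litchfield-Wilcoxon to give ED50 with 95% confidence limits.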
# Mus musculus [4] = assay: Protective index is defined as ND50 (i.p.) divided by MES ED50(i.p.); assay type: functional
# In short: (§5)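 Ratio of ND50 from the wire traction test to MES ED50, both measured by the same route (ip or oral) in the same animals. Quantal dose-response data for each were evaluated by Litchfield-Wilcoxon.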
# Mus musculus [5] = assay: Compound was evaluated for anticonvulsant activity by maximal electroshock assay(MES) in mice after ip administration; 22-80; assay type: functional; in short: as §4
# Mus musculus [6] = assay: Compound was evaluated for anticonvulsant activity by maximal electroshock assay(MES) in mice after ip administration; 14-33; assay type: functional; in short: as §4
# Mus musculus [7] = assay: Dose of compound causing a neurological deficit in 50% of mice after ip administration; 32-90; assay type: functional; in short: as §3
# Mus musculus [8] = assay: Compound was evaluated for anticonvulsant activity by maximal electroshock assay(MES) in mice after ip administration; 8-13; assay type: functional; in short: as §4
# Mus musculus [9] = assay: Protective index defined as ND50 (p.o.) divided by MES ED50(op); assay type: functional; in short: as §5
# Mus musculus [10] = assay: Dose of compound causing a neurological deficit in 50% of mice after ip administration; 35-49; assay type: functional; in short: as §3
# Rattus norvegicus [11] = assay: Dose of compound causing a neurological deficit in 50% of rat after ip administration; 31-78; assay type: functional
# In short: (§6)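 Rats (Simonsen Sprague-Dawley-derived, 80-110 g, groups of 8-10) placed on a suspended 16-gauge, 65-cm copper wire just before electroshock. Deficit scored as inability to remain for 8 s. Pretreatment was 15 min ip or 30 min oral. Quantal data analysed by Litchfield-Wilcoxon to give ND50 with 95% limits.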
# Mus musculus [12] = assay: Dose of compound causing a neurological deficit in 50% of mice after po administration; 79-196; assay type: functional; in short: as §3
# Mus musculus [13] = assay: Compound was evaluated for anticonvulsant activity by maximal electroshock assay(MES) in mice after po administration; 23-40; assay type: functional
# In short: (§7)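 Male Hilltop ICR-derived mice (19-30 g), groups of 8-10, given compound or aqueous vehicle orally. The transcorneal 60-Hz shock (50 mA, 0.2 s) followed a 30 min pretreatment and a wire-hang neurological check (10 s). ED50 and 95% confidence limits were obtained from quantal data by the Litchfield-Wilcoxon method.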
# Rattus norvegicus [14] = assay: Dose of compound causing a neurological deficit in 50% of rat after po administration.; assay type: functional; in short: as §6
# Rattus norvegicus [15] = assay: Compound was evaluated for anticonvulsant activity by maximal electroshock assay(MES) in rat after po administration; 7.3-20; assay type: functional
# In short: (§8)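 Male Simonsen Sprague-Dawley-derived rats, 80-110 g, groups of 8-10, dosed with compound or aqueous vehicle; pretreatment 15 min after ip or 30 min after oral dosing. Transcorneal electroshock, 150 mA, 60 Hz, 0.2 s, given after the wire test. ED50 with 95% confidence limits from quantal data by Litchfield-Wilcoxon.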
# Rattus norvegicus [16] = assay: Compound was evaluated for anticonvulsant activity by maximal electroshock assay(MES) in rat after ip administration; […]; assay type: functional
# Rattus norvegicus [17] = assay: Compound was evaluated for anticonvulsant activity by maximal electroshock assay(MES) in rat after po administration; 15-36; assay type: functional; in short: as §8
# Mus musculus [18] = assay: Dose of compound causing a neurological deficit in 50% of mice after po administration.; assay type: functional; in short: as §3
# Mus musculus [19] = assay: Dose of compound causing a neurological deficit in 50% of mice after ip administration; 41-246; assay type: functional; in short: as §3
# Rattus norvegicus [20] = assay: Compound was evaluated for anticonvulsant activity by maximal electroshock assay(MES) in rat after ip administration; 3.8-8.4; assay type: functional
# Mus musculus [21] = assay: Compound was evaluated for anticonvulsant activity by maximal electroshock assay(MES) in mice after po administration; 15-26; assay type: functional; in short: as §7
# Rattus norvegicus [22] = assay: Dose of compound causing a neurological deficit in 50% of rat after ip administration.; assay type: functional; in short: as §6
# Mus musculus [23] = assay: Dose causing a neurological deficit in 50% of mice following p.o. administration.; assay type: functional; in short: as §3
# Mus musculus [24] = assay: compound was evaluated for anticonvulsant activity by maximal electroshock assay(MES) in mice after po administration.; assay type: functional
# In short: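 Male Hilltop ICR-derived mice, 19-30 g, groups of 8-10, dosed orally with compound or aqueous vehicle. Transcorneal electroshock (50 mA, 60 Hz, 0.2 s) delivered 30 min after dosing, immediately after a wire-hang neurological test. ED50 with 95% confidence limits estimated from quantal data by Litchfield-Wilcoxon.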
# Rattus norvegicus [25] = assay: Compound was evaluated for anticonvulsant activity by maximal electroshock assay(MES) in rat after ip administration.; assay type: functional
# Mus musculus [26] = assay: Dose of compound causing a neurological deficit in 50% of mice after po administration; 82-1100; assay type: functional; in short: as §3
# Mus musculus [27] = assay: Dose of compound causing a neurological deficit in 50% of mice after ip administration; 21-52; assay type: functional; in short: as §3
# Rattus norvegicus [28] = assay: Compound was evaluated for anticonvulsant activity by maximal electroshock assay(MES) in rat after po administration; 4.5-19; assay type: functional; in short: as §8
# Rattus norvegicus [29] = assay: Compound was evaluated for anticonvulsant activity by maximal electroshock assay(MES) in rat after ip administration; 1.5-6.7; assay type: functional
# Mus musculus [30] = assay: Compound was evaluated for anticonvulsant activity by maximal electroshock assay(MES) in mice after po administration; 13-23; assay type: functional; in short: as §7
# Mus musculus [31] = assay: as §1; assay type: functional; in short: as §2
# Rattus norvegicus [32] = assay: Dose of compound causing a neurological deficit in 50% of rat after ip administration; 29-57; assay type: functional; in short: as §6
compound,measurement,setting,value
CCCSC(Cn1ccnc1)(SCCC)c1ccc2ccccc2c1.Cl,LD50,[1],> 100 mg/kg
same,ND50,Mus musculus [2],>100 mg/kg
same,ED50,Mus musculus [3],> 100 mg/kg
Cl.c1ccc2cc(C3(CCn4ccnc4)SCCS3)ccc2c1,ND50,Mus musculus [2],33 mg/kg
same,ED50,Mus musculus [3],15 mg/kg
same,PI,Mus musculus [4],2.2
CSC(Cn1ccnc1)c1ccc2ccccc2c1.Cl (centres undefined),ND50,Mus musculus [2],76 mg/kg
same,ED50,Mus musculus [3],37 mg/kg
same,PI,Mus musculus [4],2.1
CSC(Cn1ccnc1)(SC)c1ccc2ccccc2c1.Cl,LD50,[1],> 100 mg/kg
same,ND50,Mus musculus [2],29 mg/kg
same,PI,Mus musculus [4],0.9
Cl.O=C(Cn1ccnc1)c1ccc2cc(Br)ccc2c1,ED50,Mus musculus [5],41 mg/kg
Cl.c1ccc(SC(Cn2ccnc2)(Sc2ccccc2)c2ccc3ccccc3c2)cc1,ND50,Mus musculus [2],>60 mg/kg
same,ED50,Mus musculus [3],> 60 mg/kg
COc1c(C(=O)Cn2ccnc2)ccc2ccccc12.Cl,ED50,Mus musculus [6],23 mg/kg
same,ND50,Mus musculus [7],51 mg/kg
same,PI,Mus musculus [4],2.2
COC(Cn1ccnc1)c1ccc2ccccc2c1.Cl (centres undefined),ED50,Mus musculus [8],10 mg/kg
same,PI,Mus musculus [9],3.9
same,ND50,Mus musculus [10],42 mg/kg
same,ND50,Rattus norvegicus [11],46 mg/kg
same,ND50,Mus musculus [12],110 mg/kg
same,ED50,Mus musculus [13],28 mg/kg
same,ND50,Rattus norvegicus [14],>100 mg/kg
same,PI,Mus musculus [4],4.2
same,ED50,Rattus norvegicus [15],13 mg/kg
same,ED50,Rattus norvegicus [16],3.8 mg/kg
Cl.O=C(CCn1ccnc1)c1ccc2ccccc2c1,ED50,Rattus norvegicus [17],25 mg/kg
same,ED50,Mus musculus [8],10 mg/kg
same,PI,Mus musculus [9],>5 and >4
same,ND50,Mus musculus [18],>100 mg/kg
same,ND50,Mus musculus [19],60 mg/kg
same,ED50,Rattus norvegicus [20],5.9 mg/kg
same,ND50,Rattus norvegicus [14],>100 mg/kg
same,ED50,Mus musculus [21],20 mg/kg
same,ND50,Rattus norvegicus [22],>60 mg/kg
same,PI,Mus musculus [4],6 and >10
Cl.c1ccc2cc(C3(Cn4ccnc4)SCCS3)ccc2c1,LD50,[1],> 30 mg/kg
same,PI,Mus musculus [9],1.8
same,ND50,Mus musculus [2],64 mg/kg
same,ND50,Mus musculus [23],125 mg/kg
same,ED50,Mus musculus [24],70 mg/kg
same,PI,Mus musculus [4],2.4
Cl.c1ccc2cc(Cn3ccnc3)ccc2c1,ND50,Mus musculus [2],32 mg/kg
same,ED50,Mus musculus [3],25 mg/kg
same,ED50,Rattus norvegicus [25],6.2 mg/kg
same,ND50,Rattus norvegicus [22],32 mg/kg
OC(Cn1ccnc1)c1ccc2ccccc2c1 (centres undefined),LD50,[1],> 300 mg/kg
Cl.c1ccc(CSC(Cn2ccnc2)(SCc2ccccc2)c2ccc3ccccc3c2)cc1,ND50,Mus musculus [2],>100 mg/kg
same,ED50,Mus musculus [3],> 100 mg/kg
Cl.c1ccc2cc(C3(Cn4ccnc4)OCCO3)ccc2c1,ND50,Mus musculus [26],173 mg/kg
same,ND50,Mus musculus [27],31 mg/kg
same,ED50,Rattus norvegicus [28],10 mg/kg
same,ED50,Rattus norvegicus [29],4.5 mg/kg
same,ED50,Mus musculus [30],18 mg/kg
same,LD50,Mus musculus [31],> 100 mg/kg
same,ND50,Rattus norvegicus [14],>300 mg/kg
same,ND50,Rattus norvegicus [32],41 mg/kg

# — ChEMBL document CHEMBL1121883, “1-(Naphthylalkyl)-1H-imidazole derivatives, a new class of anticonvulsant agents” (J Med Chem, 1981)
